Laboratory results: paper PMC4263960 (Pediatric blood & cancer, 2013)

Experiments:
CHLA-9 cell line = assay: DIMSCAN in vitro cytotoxicity testing, CHLA-9; assay type: cell-based
Outline: (§1)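 Test compound incubated with cells of a 24-line pediatric cancer panel for 96 h at 0.1 nM to 1 μM, then assessed by DIMSCAN. Relative IC50 (rIC50) derived per line. Panel comparison value is the panel rIC50 divided by the rIC50 of each cell line.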

CHLA-258 cell line = assay: DIMSCAN in vitro cytotoxicity testing, CHLA-258; assay type: cell-based
Outline: as §1

CHLA-90 cell line = assay: DIMSCAN in vitro cytotoxicity testing, CHLA-90; assay type: cell-based
Outline: as §1

[1] = test system: BT-41 ependymoma xenograft; assay: PPTP in vivo xenograft testing, BT-41; set-up: species or system mice
[2] = test system: NB-SD neuroblastoma xenograft; assay: PPTP in vivo xenograft testing, NB-SD; set-up: species or system mice
[3] = test system: OS-31 osteosarcoma xenograft; assay: PPTP in vivo xenograft testing, OS-31; set-up: species or system mice
[4] = test system: ALL-4 ALL B-precursor xenograft; assay: PPTP in vivo xenograft testing, ALL-4; set-up: species or system mice
[5] = test system: PPTP solid tumor xenografts; assay: PPTP in vivo testing, solid tumor xenograft panels summary; set-up: species or system mice
[6] = 1 mg/kg IP Q4Dx3 repeated at Day 21

**Q.** Which IC50 (CHLA-9 cell line; 96 h, read-out: rIC50) does the source give for `C=C1C[C@@H]2CC[C@@]34C[C@H]5O[C@H]6[C@@H](O3)[C@H]3O[C@H](CC[C@@H]3O[C@H]6[C@H]5O4)CC(=O)C[C@@H]3[C@@H](OC)[C@@H](C[C@H](O)CN)O[C@H]3C[C@H]3O[C@@H](CC[C@@H]1O2)C[C@@H](C)C3=C` [Eribulin] here?
**A.** Its IC50 is 0.16 nM.

**Q.** What about the “Panel rIC50/Line rIC50” value (CHLA-9 cell line; CHLA-9) of the same compound?
**A.** The value was 1.68.

**Q.** What about the Relative in/out% (CHLA-9 cell line; CHLA-9) of the same compound?
**A.** The Relative in/out% was −49%.

**Q.** What about the “Ymin % (observed)” value (CHLA-9 cell line; CHLA-9) of the same compound?
**A.** Its value is 1.82%.

**Q.** What about the IC50 (CHLA-258 cell line; 96 h, read-out: rIC50) of the same compound?
**A.** The IC50 was 0.5 nM.

**Q.** And the “Panel rIC50/Line rIC50” value (CHLA-258 cell line; CHLA-258)?
**A.** The value was 0.54.

**Q.** What about the Relative in/out% (CHLA-258 cell line; CHLA-258) of the same compound?
**A.** The Relative in/out% was −84%.

**Q.** What about the “Ymin % (observed)” value (CHLA-258 cell line; CHLA-258) of the same compound?
**A.** The value was 6.29%.

**Q.** What about the IC50 (CHLA-90 cell line; 96 h, read-out: rIC50) of the same compound?
**A.** Its IC50 is 1.77 nM.

**Q.** What about the “Panel rIC50/Line rIC50” value (CHLA-90 cell line; CHLA-90) of the same compound?
**A.** The value was 0.15.

**Q.** And the Relative in/out% (CHLA-90 cell line; CHLA-90)?
**A.** The Relative in/out% was −67%.

**Q.** What about the “Ymin % (observed)” value (CHLA-90 cell line; CHLA-90) of the same compound?
**A.** Its value is 9.26%.

**Q.** What about the Response activity ([1]; 1 mg/kg IP) of the same compound?
**A.** The Response activity was “Int (intermediate activity by a score of ≥2 but <6)”.

**Q.** And the T/C volume activity ([1]; 1 mg/kg IP)?
**A.** Its T/C volume activity is “Int (Intermediate activity = T/C ≤0.45 but >0.15)”.

**Q.** And the “Median final RTV (CD45%)” value [1, 6]?
**A.** Its value is 1.3.

**Q.** And the “Tumor volume T/C” value ([1]; 1 mg/kg IP, Day 21 or earlier)?
**A.** Its value is 0.42.

**Q.** What about the EFS activity ([2]; 1 mg/kg IP) of the same compound?
**A.** Its EFS activity is “Int (Intermediate activity = criteria (a) and (b) above, but not having a net reduction in median tumor volume for treated animals at the end of the study)”.

**Q.** And the Response activity ([2]; 1 mg/kg IP)?
**A.** Its Response activity is “Int (intermediate activity by a score of ≥2 but <6)”.

**Q.** And the T/C volume activity ([2]; 1 mg/kg IP)?
**A.** The T/C volume activity was “Low (Low activity = T/C >0.45)”.

**Q.** And the “EFS T/C” value [2, 6]?
**A.** The value was 2.4.

**Q.** What about the “Median final RTV (CD45%)” value [2, 6] of the same compound?
**A.** The value was >4.

**Q.** And the Time to event [2, 6]?
**A.** Its Time to event is 17.5.

**Q.** What about the “Tumor volume T/C” value ([2]; 1 mg/kg IP, Day 21 or earlier) of the same compound?
**A.** Its value is 0.53.

**Q.** And the EFS activity ([3]; 1 mg/kg IP)?
**A.** Its EFS activity is “Int (Intermediate activity = criteria (a) and (b) above, but not having a net reduction in median tumor volume for treated animals at the end of the study)”.

**Q.** And the Response activity ([3]; 1 mg/kg IP)?
**A.** Its Response activity is “Int (intermediate activity by a score of ≥2 but <6)”.

**Q.** And the T/C volume activity ([3]; 1 mg/kg IP)?
**A.** Its T/C volume activity is “Int (Intermediate activity = T/C ≤0.45 but >0.15)”.

**Q.** And the “EFS T/C” value [3, 6]?
**A.** Its value is >2.6.

**Q.** And the “Median final RTV (CD45%)” value [3, 6]?
**A.** The value was 1.8.

**Q.** And the “Tumor volume T/C” value ([3]; 1 mg/kg IP, Day 21 or earlier)?
**A.** Its value is 0.27.

**Q.** What about the EFS activity ([4]; 1.5 mg/kg IP) of the same compound?
**A.** The EFS activity was “High (High activity requires: (a) an EFS T/C >2; (b) a significant difference in EFS distributions, and (c) a net reduction in median tumor volume for animals in the treated group at the end of treatment as compared to at treatment initiation)”.

**Q.** And the Response activity ([4]; 1.5 mg/kg IP)?
**A.** The Response activity was “High (A high level of activity is indicated by a score of 6 or more)”.

**Q.** And the “EFS T/C” value ([4]; 1.5 mg/kg IP Q4Dx3 repeated at Day 21)?
**A.** The value was >4.3.

**Q.** And the “Median final RTV (CD45%)” value ([4]; CD45%, 1.5 mg/kg IP)?
**A.** The value was 0.0%.

**Q.** What about the “xenografts with CR or maintained CR” value ([5]; Ewing sarcoma xenografts) of the same compound?
**A.** Its value is “four of five”.

**Q.** What about the “xenografts with CR or maintained CR” value ([5]; Ewing sarcoma xenografts, listed as eribulin) of the same compound?
**A.** The value was 4 of 5.

**Q.** And the “xenografts with high EFS T/C activity” value ([5]; evaluable Ewing sarcoma xenografts)?
**A.** The value was “three of four”.

**Q.** What about the “xenografts with high EFS T/C activity” value ([5]; evaluable osteosarcoma xenografts) of the same compound?
**A.** Its value is “three of five”.

**Q.** What about the “xenografts with significant difference in EFS distribution compared to control” value ([5]; evaluable solid tumor xenografts, 1 mg/kg) of the same compound?
**A.** Its value is 29 of 35.

**Q.** And the “xenografts with CR or maintained CR” value ([5]; glioblastoma xenografts)?
**A.** Its value is “two of four”.

**Q.** And the “xenografts with high EFS T/C activity” value ([5]; glioblastoma xenografts)?
**A.** The value was “two of four”.

**Q.** What about the “xenografts with CR or maintained CR” value ([5]; osteosarcoma xenografts) of the same compound?
**A.** The value was “three of six”.

**Q.** What about the “xenografts with high activity” value ([5]; osteosarcoma xenografts) of the same compound?
**A.** Its value is “three”.

**Q.** And the “xenografts with CR or maintained CR” value ([5]; rhabdomyosarcoma xenografts)?
**A.** The value was “six of seven”.

**Q.** What about the “xenografts with MCR” value ([5]; rhabdomyosarcoma xenografts) of the same compound?
**A.** The value was 6 of 7.

**Q.** What about the “xenografts with high EFS T/C activity” value ([5]; rhabdomyosarcoma xenografts) of the same compound?
**A.** Its value is “six of seven”.

**Q.** What about the “lines with high EFS T/C activity” value ([5]; solid tumor models) of the same compound?
**A.** The value was 17.

**Q.** What about the “lines with intermediate EFS T/C activity” value ([5]; solid tumor models) of the same compound?
**A.** Its value is “seven”.

**Q.** What about the “xenografts with objective response” value ([5]; solid tumor xenografts, 1 mg/kg) of the same compound?
**A.** The value was 18 of 35.
